Shown is part of a subset that was picked to be rich in hits.
FLuc act counter: firefly luciferase counter-screen for stimulation assays; P08659; ATPlite luciferase biochemical, luminescence, 10 min; 0 = ATP-free wells, 1 = DMSO control; activation factor at 10 µM; 200,000 tested, under 10 active;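 active = luciferase activation factor, scaled between plate controls, of at least 2 with compound at 10 µM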
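Material: luciferase plus luciferin reagent, cell-free. Medium: PBS buffer for ATP. Also added: ATP substrate, dispensed from a 10.24 µM working solution in PBS. Doses: test compounds dosed from 2 mM stocks in 100% DMSO. Incubation: 10 min post-reagent at room temperature. Technique: light output (luminescence). Read-out basis: luminescence gain marking luciferase activators.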
ABCG2 block: inhibitors of human ABCG2 transporter, ABCB1 counter-screen; Q9UNQ0; inhibition, % at 6.6 µM; hit rate 0.1% among 190,000; IgMXP3 cells, JC-1 efflux, flow cytometry;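 active = inhibition above 80%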;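 also: 0% = DMSO and 100% = nicardipine control wells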
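Times: 10 min at 25 °C | Test system: Two drug-resistant human cell lines, ABCG2 and ABCB1 | Quantity: 3 million cells/mL final, two lines in 1:1 ratio | Signal: Flow cytometry, 530 nm JC-1 signal | Dosing: Compound at 6.6 µM | Controls: Nicardipine and DMSO wells | Reagent: JC-1 as fluorescent efflux pump substrate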
Diaphorase act: activates diaphorase or chemically reduces, flagging diaphorase assay artifacts; hit rate 0.005% among 190,000; activation factor at 20 µM; Diaphorase/resazurin coupled assay, resorufin fluorescence, 16 min; stronger effect = higher value; 1 = vehicle wells, 0 = NADH-free wells;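 active = diaphorase activity raised at least twofold by the compound at 20 µM; inactive = activation factor below 2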
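Measured by – red resorufin fluorescence at 544/590 nm excitation/emission · Test system – Clostridium kluyveri diaphorase, purified enzyme · Incubation – reaction time 16 min, room temperature · Buffer or medium – 50 mM HEPES pH 7.4 with 4.542 mM MgCl2, 0.005% Tween 20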
FLuc inh counter: inhibits firefly luciferase, flagging false hits in luciferase inhibition screens | AID 1006 | ATPLite firefly luciferase biochemical luminescence, 10 min | P08659 | inhibition, % at 10 µM | hit rate 1.5% among 200,000;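 active = inhibition above about 50% when tested at 10 µM, limit read from the data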
ABCB6 inh MLPCN: human ABCB6 transporter inhibition; fluorescence ratio to DMSO, % at 10 µM; K562-ABCB6 porphyrin accumulation, flow cytometry, 1 h; stronger effect = lower value; Q9NP58; AID 602162; hit rate 0.19% among 360,000;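 active = fluorescence ratio to DMSO below 75%, the collection mean minus 3 SD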;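 also: signal is porphyrin accumulated inside mitochondria; 100% equals median channel fluorescence of DMSO control wells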
ABCB1 block: blocks JC-1 efflux by human ABCB1 transporter; CCRF-Adr cells, flow cytometry; inhibition, % at 6.6 µM; hit rate 0.067% among 190,000; AID 1326; in the data active = inhibition above about 40%;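 also: 0% = vehicle and 100% = reference inhibitor; higher value means more JC-1 retained so stronger ABCB1 efflux block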
Target sequence (P08183 whole entry, looked up): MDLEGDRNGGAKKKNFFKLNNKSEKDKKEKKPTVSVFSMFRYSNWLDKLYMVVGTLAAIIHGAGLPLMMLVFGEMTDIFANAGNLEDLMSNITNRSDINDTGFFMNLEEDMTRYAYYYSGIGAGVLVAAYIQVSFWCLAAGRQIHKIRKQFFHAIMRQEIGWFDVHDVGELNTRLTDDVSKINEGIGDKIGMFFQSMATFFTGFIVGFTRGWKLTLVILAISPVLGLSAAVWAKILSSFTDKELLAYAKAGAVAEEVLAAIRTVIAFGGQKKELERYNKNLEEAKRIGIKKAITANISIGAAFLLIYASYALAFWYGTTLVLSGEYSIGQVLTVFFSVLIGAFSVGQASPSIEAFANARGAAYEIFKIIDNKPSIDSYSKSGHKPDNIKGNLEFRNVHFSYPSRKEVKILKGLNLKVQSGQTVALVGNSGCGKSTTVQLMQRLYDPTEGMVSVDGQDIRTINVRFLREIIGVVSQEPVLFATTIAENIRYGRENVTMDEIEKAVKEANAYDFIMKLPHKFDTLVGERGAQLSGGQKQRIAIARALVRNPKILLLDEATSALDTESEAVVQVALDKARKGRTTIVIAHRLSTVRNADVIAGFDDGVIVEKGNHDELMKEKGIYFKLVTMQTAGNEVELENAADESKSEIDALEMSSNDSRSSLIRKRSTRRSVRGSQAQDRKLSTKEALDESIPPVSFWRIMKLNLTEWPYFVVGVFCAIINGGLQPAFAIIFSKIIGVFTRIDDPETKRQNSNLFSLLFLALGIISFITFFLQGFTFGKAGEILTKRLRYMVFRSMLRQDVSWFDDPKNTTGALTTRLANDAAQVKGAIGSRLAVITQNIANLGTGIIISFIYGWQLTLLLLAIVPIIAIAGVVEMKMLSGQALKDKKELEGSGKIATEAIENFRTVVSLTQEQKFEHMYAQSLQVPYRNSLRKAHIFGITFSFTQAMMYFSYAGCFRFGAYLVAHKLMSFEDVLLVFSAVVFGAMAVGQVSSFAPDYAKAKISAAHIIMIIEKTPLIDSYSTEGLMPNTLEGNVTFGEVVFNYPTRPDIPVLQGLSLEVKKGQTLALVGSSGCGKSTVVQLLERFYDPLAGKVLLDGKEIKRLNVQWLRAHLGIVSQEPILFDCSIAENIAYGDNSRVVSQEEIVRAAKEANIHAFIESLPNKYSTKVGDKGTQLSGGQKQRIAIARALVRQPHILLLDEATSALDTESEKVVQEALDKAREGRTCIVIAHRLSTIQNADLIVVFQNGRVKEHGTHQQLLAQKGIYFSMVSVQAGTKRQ
Starred values were filed as active, the others as inactive; nt = not tested or not shown.

SMILES	FLuc act counter	ABCG2 block	Diaphorase act	FLuc inh counter	ABCB6 inh MLPCN	ABCB1 block
O=C(N/N=C/c1ccccn1)c1ccncc1	nt	nt	nt	nt	100	nt
c1ccc(-c2noc(-c3ccccc3-c3ccccc3)n2)cc1	1	4	0.9	-4	102	1
N#C/C(=C/c1ccc2c(c1)OCO2)C(=O)Nc1ccc(O)cc1	0.4	4	1	60*	91	0
O=C(Nc1nc2c(s1)CCCC2)c1ccc(Br)o1	0.3	10	1	68*	92	0
Cc1ccc(-c2nc3ccc([N+](=O)[O-])cc3[nH]2)cc1	0.4	4	0.9	61*	85	0
Cc1ccc2nc(-c3ccc(SCC(=O)Nc4nnc(C)s4)nc3)[nH]c2c1	0.4	2	1.1	56*	97	0
Cc1cccc(Nc2nnc(SCC(=O)Nc3ccc(C(=O)O)cc3)s2)c1	0.3	-3	1	68*	152	-1
Cn1c(CCCOc2ccc(Cl)cc2Cl)nnc1SCC(=O)Nc1ccc(F)c(Cl)c1	1	0	0.9	-4	97	0
COc1ccc2c(c1OC)C(=O)N(c1ccc(C)cc1)C2	nt	nt	nt	nt	94	nt
Cc1ccc(/C=N/Nc2nc3ccccc3s2)o1	0.4	-7	0.9	60*	96	-4
O=C1NC(c2cccc(Br)c2)=N/C1=C\c1ccco1	0.9	-5	0.6	10	115	-1
Clc1ccc(/C=C/c2nc3ccccc3[nH]2)cc1	0	0	0.9	96*	100	0
Cc1cc2nc(-c3ccc(SCC(=O)Nc4ccc5c(c4)OCCO5)nc3)[nH]c2cc1C	0.2	0	1.2	81*	99	0
COc1ccc(N2CCN(C(=O)CCC(=O)N3CC(C)Oc4ccc(C)cc43)CC2)cc1 (centres undefined)	nt	nt	nt	nt	98	nt
Cc1cc(C(=O)Nc2ccc3c(c2)OCO3)cs1	0.3	8	0.9	65*	95	1
Nc1ccc(/C=C/C(=O)c2cccs2)cc1	0.2	-1	1	77*	131	-1
Cc1nc2ccccc2c(=O)n1NC(=O)c1ccc(C(C)(C)C)cc1	nt	nt	nt	nt	95	nt
C/C(=N\Nc1nc(C)cc(C)n1)c1ccc(N2CCOCC2)cc1	1	0	1	1	96	0
CC1CCCN(c2ccc3nc4ccccc4c(=O)n3n2)C1 (centres undefined)	0.1	20	0.8	94*	101	1
Cn1c(N=Nc2ccccc2)nc2ccccc21	0	42	1.2	95*	95	1
COc1ccc(OCC(=O)Nc2nc3ccccc3[nH]2)cc1	0.3	1	0.9	68*	94	0
CCOc1ccc(-c2ccc(SCC(=O)Nc3nnc(C)s3)nn2)cc1	0.3	1	0.9	65*	94	0
Cc1ccc(NC(=O)/C(=C/c2cccc([N+](=O)[O-])c2)NC(=O)C2CCCCC2)cc1	1	0	0.9	-3	72*	0
Cc1cc2nc(-c3ccc(SCC(=O)N4CCOCC4)nc3)[nH]c2cc1C	0.3	2	1	73*	92	0
Cc1cc(NC(=O)c2cccc([N+](=O)[O-])c2)n(-c2ccccc2)n1	1.1	2	0.9	-9	105	0
SMILES	FLuc act counter	ABCG2 block	Diaphorase act	FLuc inh counter	ABCB6 inh MLPCN	ABCB1 block
Cc1cc(C(=O)Nc2ccccn2)cs1	0.4	37	1.1	57*	92	1
Cc1cc(C(=O)Nc2sc3c(c2C#N)CCC3)no1	0.3	-1	0.8	66*	100	0
COc1ccc(NC(=O)C2CCCN2C(=O)Nc2ccc(OC)cc2)cc1 (centres undefined)	nt	nt	nt	nt	105	nt
O=C(C[C@H]1C[C@H](C(=O)N2CCCCC2)[C@@]2(CCc3ccccc3)c3[nH]c4ccc(Cl)cc4c3CCN2C1=O)NCc1cccc(C(F)(F)F)c1	nt	nt	nt	nt	99	nt
Cc1ccsc1C(=O)N/N=C/c1ccc2c(c1)OCO2	0.4	11	0.9	64*	98	1
CC(/C=N/NC(=O)c1n[nH]c2c1CCC2)=C\c1ccccc1	0.5	1	0.9	53*	92	0
Cn1cc(-c2cccc3nncn23)cn1	nt	nt	nt	nt	93	nt
Nc1ccc(CCn2ccnc2)cc1	nt	nt	nt	nt	99	nt
O=C(c1ccc2nc(Cc3cccc(Cl)c3)oc2c1)N1CCOCC1	nt	nt	nt	nt	97	nt
O=C(NCCc1nccs1)C1CCC(=O)N(CCc2ccc(Cl)cc2)C1 (centres undefined)	nt	nt	nt	nt	104	nt
O=C(O)c1cc(-c2ccc3c(c2)OCO3)nc2ccc(Br)cc12	0.3	-2	0.6	72*	93	-1
Cc1nc(Nc2nc3ccccc3o2)nc(C)c1C	0.5	2	1	51*	96	0
Cc1ccnc(N/N=C/c2ccccc2)n1	0.5	0	1	51*	98	0
Cc1ccc(/C=C/C(=O)N2CCc3ccccc32)o1	0.2	7	0.8	75*	101	1
Cc1cccc(NC(=O)c2cnc3ccccn3c2=O)c1	0.2	5	0.9	84*	102	0
O=C(/C=C/Nc1ccc(F)cc1)c1cccs1	nt	nt	nt	nt	103	nt
Cc1cc(O)c(/C=N/Nc2cccc(Cl)c2)c(=O)o1	0.8	0	0.9	25	119	0
CCOC(=O)c1c(-c2ccccc2)csc1NC(=O)/C(C#N)=C/c1ccc(OC)c(OC)c1	1.1	2	0.8	-10	98	0
CCC(C)[C@H](NC(=O)NCc1cccc(OC)c1)C(=O)OC (some centres undefined)	1	1	1	1	96	0
CC(C)C(=O)Nc1cccc(C(=O)OCC(=O)c2ccc(Cl)cc2Cl)c1	0.5	5	0.8	54*	92	1
COc1ccc(CN2CCN(Cc3ccc(CO)o3)CC2CCO)cc1C (centres undefined)	nt	nt	nt	nt	104	nt
CC(C)CCN(C(=O)C1=COCCO1)c1c(N)n(Cc2ccccc2)c(=O)[nH]c1=O	nt	nt	nt	nt	98	nt
c1ccc(Oc2ccccn2)cc1	nt	nt	nt	nt	108	nt
Cc1ccc(/C=c2\sc3nc(-c4ccco4)nn3c2=O)o1	0.7	-5	0.5	27	109	-7
O=C1/C(=C/N(C(=O)c2ccco2)c2ccc(Br)cc2)Sc2ccccc21	0.2	-3	0.9	83*	116	-1
SMILES	FLuc act counter	ABCG2 block	Diaphorase act	FLuc inh counter	ABCB6 inh MLPCN	ABCB1 block
CN(C)c1ccc(/C=C2/NC(=O)NC2=O)cc1	0.3	8	0.9	73*	101	0
CC(Oc1cccc([N+](=O)[O-])c1)C(=O)NCCC1=CCCCC1 (centres undefined)	nt	nt	nt	nt	99	nt
COc1ccc(N2CCN(C(=O)CCc3nnc4ccc(N5CCC(C)CC5)nn34)CC2)cc1	nt	nt	nt	nt	89	nt
Nc1nc(Nc2ccc(Cl)cc2)nc2ccccc12	0.1	1	0.9	93*	98	0
COc1ccccc1Cn1nnc2c(=O)[nH]c(C3CCN(C(=O)c4ccc(F)cc4)CC3)nc21	1.1	4	0.9	-8	98	1
Cc1ccc(C(=O)N(CC(=O)NC2CCCC2)c2ccccc2Cl)s1	nt	nt	nt	nt	94	nt
